Values after ≈ are worked out from the molar mass of the structure shown.
Tests used:
Acetylcholinesterase [1] = target: T1, Acetylcholinesterase (Homo sapiens, UniProt P22303); assay: Inhibition of recombinant human erythrocyte AChE using acetyl-or butyrylthiocholine iodide as substrate at 1 x 10^-6M preincubated for 5 mins followed by substrate addition and measured every min for 10 mins by Ellman's method relative to control; conditions: dose 1.0 10^-6M, time 15.0 min
Method in brief: (§1)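 AChE from human erythrocytes (0.05 U final) or recombinant AChE (0.025 U final), diluted in 20 mM HEPES pH 8 with 0.1 % Triton X-100, in an Ellman assay. DTNB is 0.3 mM in phosphate buffer pH 7.4 and compound is in DMSO. Enzyme and compound are preincubated 5 min at 25 °C. Reaction starts with 1 mM acetylthiocholine iodide solution.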

[2] = target: T2, 5-hydroxytryptamine receptor 4 (Homo sapiens, UniProt Q13639); assay: Inhibition of human recombinant 5HT4 receptor at 1 x 10^-6M incubated for 60 mins relative to control; conditions: dose 1.0 10^-6M
T2 sequence (Q13639 whole entry): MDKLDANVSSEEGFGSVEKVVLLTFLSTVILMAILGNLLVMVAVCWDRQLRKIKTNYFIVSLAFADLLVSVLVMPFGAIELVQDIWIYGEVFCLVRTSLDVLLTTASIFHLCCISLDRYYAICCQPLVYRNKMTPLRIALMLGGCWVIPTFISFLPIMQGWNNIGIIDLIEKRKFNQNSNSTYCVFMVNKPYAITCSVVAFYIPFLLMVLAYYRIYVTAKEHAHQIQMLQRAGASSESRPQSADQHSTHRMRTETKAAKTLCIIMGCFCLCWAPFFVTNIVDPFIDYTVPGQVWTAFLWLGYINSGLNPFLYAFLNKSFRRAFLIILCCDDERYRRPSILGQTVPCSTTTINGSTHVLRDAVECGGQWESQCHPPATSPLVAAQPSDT
Method in brief: (§2)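 Membranes (2.5 μg protein) from a stable recombinant line expressing h5-HT4(b) receptor. Incubated in duplicate at 25 °C for 60 min with 0.2 nM [3H]-GR113808 in 25 mM Tris pH 7.4, with drug at 10^-6 or 10^-8 M. GF/C filtration; non-specific binding defined with 30 μM serotonin. Ki from five-point inhibition curves, ± SD.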

[3] = target: T2, 5-hydroxytryptamine receptor 4; assay: Inhibition of human recombinant 5HT4 receptor at 1 x 10^-8M incubated for 60 mins relative to control; conditions: dose 1.0 10^-8M; method in brief: as §2
Acetylcholinesterase [4] = target: T1, Acetylcholinesterase; assay: Inhibition of recombinant human erythrocyte AChE using acetyl-or butyrylthiocholine iodide as substrate preincubated for 5 mins followed by substrate addition and measured every min for 10 mins by Ellman's method
[5] = target: T2, 5-hydroxytryptamine receptor 4; assay: Partial agonist activity at human recombinant 5HT4 receptor at 1 x 10^-8M incubated for 60 mins; type: functional
Cholinesterase = Cholinesterase (Equus caballus, UniProt P81908); assay: Inhibition of equine serum BuChE using Acetyl and butyrylthiocholine iodide as substrate preincubated for 5 mins followed by substrate addition and measured every min for 10 mins by Ellman's method
Chain of Cholinesterase (P81908 whole entry): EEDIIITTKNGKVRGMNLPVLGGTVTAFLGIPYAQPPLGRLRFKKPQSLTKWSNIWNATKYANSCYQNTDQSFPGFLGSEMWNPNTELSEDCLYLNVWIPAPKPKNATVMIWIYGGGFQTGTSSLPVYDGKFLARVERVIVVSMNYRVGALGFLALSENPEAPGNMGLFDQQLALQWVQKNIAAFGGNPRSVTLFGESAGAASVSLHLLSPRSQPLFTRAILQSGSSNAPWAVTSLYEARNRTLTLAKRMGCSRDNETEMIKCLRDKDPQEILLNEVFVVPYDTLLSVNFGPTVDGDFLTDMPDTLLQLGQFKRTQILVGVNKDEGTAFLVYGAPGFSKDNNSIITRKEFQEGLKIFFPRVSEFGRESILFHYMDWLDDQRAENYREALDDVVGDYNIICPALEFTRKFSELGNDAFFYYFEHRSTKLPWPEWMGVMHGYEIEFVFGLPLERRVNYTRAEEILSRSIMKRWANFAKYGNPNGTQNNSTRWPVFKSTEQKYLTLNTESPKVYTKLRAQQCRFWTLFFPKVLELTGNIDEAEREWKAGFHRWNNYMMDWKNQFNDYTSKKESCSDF

[6] = target: T2, 5-hydroxytryptamine receptor 4; assay: Partial agonist activity at human recombinant 5HT4 receptor expressed in […] cells assessed as cAMP accumulation in presence of serotonin by HTRF analysis; type: functional, cell-based
Method in brief: (§3)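 COS-7 cells grown in DMEM with 10 % dialyzed FCS and transiently transfected with HA-tagged h5-HT4R, then plated at 16,000 cells/well. At 24 h, cells were exposed for 10 min at 37 °C to 5-HT4 ligands in HEPES-buffered saline containing 0.1 % BSA and 0.1 mM RO-20-1724. Cells were lysed with 0.1 % Triton X-100 and cAMP measured by HTRF.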

[7] = Intrinsic solubility of the compound at pH 12 by classical shake-flask method; type: physicochemical; conditions: buffer
Method in brief: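 Shake-flask method: 1 mg compound in 4 mL pH 12 phosphate buffer with KCl, n = 3. Sonicated, shaken at room temperature for 48 h, centrifuged. Supernatant mixed 1:1 with acetonitrile/DMSO (99:1) and quantified by UV at 326 nm against a four-point calibration curve.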

[8] = Thermodynamic solubility of compound at pH 7.4 by classical shake-flask method; type: physicochemical; conditions: buffer, read-out: Therm_solubility
Method in brief: (§4)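 Shake-flask thermodynamic solubility (OECD 105, miniaturized). 1 mg of solid added to 4 mL of water or potassium phosphate buffer at pH 7.4 or 12 (n = 3), sonicated and shaken horizontally at room temperature for 48 h. After centrifugation, supernatant was mixed 1:1 with acetonitrile/DMSO and quantified by UV at 326 nm against a four-point calibration curve.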

[9] = Thermodynamic solubility of compound by classical shake-flask method; type: physicochemical; conditions: read-out: Therm_solubility; method in brief: as §4
P-glycoprotein (ABCB1) [10] = target: T3, P-glycoprotein (ABCB1) (Homo sapiens, UniProt P08183); assay: Inhibition of P-glycoprotein mediated Rhodamine-123 efflux in human NCI/ADR-RES cells assessed as increase in intracellular fluorescence at 10 uM incubated for 24 hrs relative to control; type: cell-based; conditions: probe Rhodamine-123
T3 sequence (P08183 whole entry): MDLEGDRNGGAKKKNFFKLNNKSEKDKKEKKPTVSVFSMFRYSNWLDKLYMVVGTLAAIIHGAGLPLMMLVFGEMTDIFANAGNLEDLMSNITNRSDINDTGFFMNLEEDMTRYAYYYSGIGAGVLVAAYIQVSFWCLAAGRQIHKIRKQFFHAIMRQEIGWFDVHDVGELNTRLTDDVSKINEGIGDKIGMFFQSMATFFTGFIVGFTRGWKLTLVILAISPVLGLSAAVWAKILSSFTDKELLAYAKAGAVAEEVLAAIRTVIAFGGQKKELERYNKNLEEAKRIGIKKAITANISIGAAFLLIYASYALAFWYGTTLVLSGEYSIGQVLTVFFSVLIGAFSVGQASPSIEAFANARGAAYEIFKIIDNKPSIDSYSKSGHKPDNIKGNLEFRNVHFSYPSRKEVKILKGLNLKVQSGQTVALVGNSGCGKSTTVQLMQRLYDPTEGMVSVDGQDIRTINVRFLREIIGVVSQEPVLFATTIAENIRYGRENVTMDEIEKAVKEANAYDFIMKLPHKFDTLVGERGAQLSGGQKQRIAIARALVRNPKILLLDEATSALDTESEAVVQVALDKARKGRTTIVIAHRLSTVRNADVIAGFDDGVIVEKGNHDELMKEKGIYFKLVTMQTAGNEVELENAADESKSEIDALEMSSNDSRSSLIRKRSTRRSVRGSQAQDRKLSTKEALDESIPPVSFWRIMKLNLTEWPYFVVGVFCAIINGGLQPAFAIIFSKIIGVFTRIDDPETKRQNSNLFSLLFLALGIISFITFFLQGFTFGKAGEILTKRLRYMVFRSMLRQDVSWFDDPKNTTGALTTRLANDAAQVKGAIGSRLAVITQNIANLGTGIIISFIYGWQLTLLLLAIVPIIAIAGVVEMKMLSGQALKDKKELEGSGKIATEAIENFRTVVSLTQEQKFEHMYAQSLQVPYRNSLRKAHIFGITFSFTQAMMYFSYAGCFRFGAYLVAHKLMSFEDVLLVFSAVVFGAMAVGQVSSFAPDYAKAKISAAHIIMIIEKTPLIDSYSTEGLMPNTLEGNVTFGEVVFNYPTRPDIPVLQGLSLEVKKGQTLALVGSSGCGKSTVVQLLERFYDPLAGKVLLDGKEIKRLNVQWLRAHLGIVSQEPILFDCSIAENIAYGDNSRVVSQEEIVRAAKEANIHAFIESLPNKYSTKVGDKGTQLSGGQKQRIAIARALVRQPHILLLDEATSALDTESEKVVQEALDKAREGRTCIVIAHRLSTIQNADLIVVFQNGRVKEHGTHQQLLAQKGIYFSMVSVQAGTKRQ
Method in brief: (§5)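 NCI/ADR-RES cells in RPMI with 10 % FCS, seeded 24 h before the assay. […] Washed three times, lysed in Tris/SDS, fluorescence read (ex 507/em 528 nm). Cyclosporin A as positive control.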

P-glycoprotein (ABCB1) [11] = target: T3, P-glycoprotein (ABCB1); assay: Inhibition of P-glycoprotein mediated Rhodamine-123 efflux in human NCI/ADR-RES cells assessed as increase in intracellular fluorescence at 1 uM incubated for 24 hrs relative to control; type: cell-based; conditions: probe Rhodamine-123; method in brief: as §5
[12] = Cytotoxicity against human MRC5 cells assessed as growth inhibition at 10 uM incubated for 72 hrs by MTS assay relative to control; type: toxicity, cell-based; conditions: read-out: Activity
Method in brief: (§6)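 MRC5-SV2 cells in D-MEM with 10 % FCS, treated 24 h after plating with compound from DMSO stock (DMSO 1 % final). After 72 h, MTS added for 3 h at 37 °C and absorbance read at 490 nm. Growth inhibition = (1 − OD treated/OD control) × 100, triplicate experiments.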

[13] = Cytotoxicity against human MRC5 cells assessed as growth inhibition at 1 uM incubated for 72 hrs by MTS assay relative to control; type: toxicity, cell-based; conditions: read-out: Activity; method in brief: as §6
[14] = Mutagenicity in Salmonella typhimurium TA97a by Ames test; type: toxicity; conditions: salmonella enterica subsp. enterica serovar typhimurium
Method in brief: (§7)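 Semi-quantitative spot test with S. typhimurium TA97a, TA98, TA100 and TA102, with and without S9 mix.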

[15] = Mutagenicity in Salmonella typhimurium TA98 by Ames test; type: toxicity; conditions: salmonella enterica subsp. enterica serovar typhimurium; method in brief: as §7
[16] = Mutagenicity in Salmonella typhimurium TA100 by Ames test; type: toxicity; conditions: salmonella enterica subsp. enterica serovar typhimurium; method in brief: as §7
[17] = Mutagenicity in Salmonella typhimurium TA102 by Ames test; type: toxicity; conditions: salmonella enterica subsp. enterica serovar typhimurium; method in brief: as §7
[18] = Oral bioavailability in Wistar rat at 1 to 9 mg/kg; type: ADME, organism-based; conditions: in vivo, dose 1-9 mg/kg
Method in brief: (§8)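 Oral doses of 1, 3 and 9 mg/kg alongside iv and ip dosing, in 0.9 % saline, n = 3 per dose. Terminal plasma under isoflurane at six time points, UHPLC–MS/MS quantification. Bioavailability from non-compartmental AUCs, with the methods giving F = (AUCpo/AUCip) × (Doseip/Dosepo).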

[19] = Oral bioavailability in C57BL6 mouse at 1 to 9 mg/kg; type: ADME, organism-based; conditions: in vivo, dose 1-9 mg/kg; method in brief: as §8
[20] = AUC in Wistar rat at 3 mg/kg, ip; type: ADME, organism-based; conditions: in vivo
Method in brief: (§9)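 Single ip dose in 0.9 % saline (10 mL/kg mouse, 2 mL/kg rat), n = 3 per dose. CSF from cisterna magna and cardiac-puncture blood taken under isoflurane at six time points. Protein precipitation, then UHPLC–MS/MS (LLOQ 1 ng/mL). AUC0–∞ by linear trapezoidal non-compartmental analysis.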

[21] = AUC in C57BL6 mouse at 3 mg/kg, ip; type: ADME, organism-based; conditions: in vivo; method in brief: as §9
Acetylcholinesterase [22] = target: T1, Acetylcholinesterase; assay: Inhibition of recombinant human erythrocyte AChE using acetyl-or butyrylthiocholine iodide as substrate at 1 x 10^-5M preincubated for 5 mins followed by substrate addition and measured every min for 10 mins by Ellman's method relative to control; conditions: dose 1.0 10^-5M, time 15.0 min; method in brief: as §1
[23] = target: T2, 5-hydroxytryptamine receptor 4; assay: Binding affinity to human recombinant 5HT4 receptor assessed as inhibition constant incubated for 60 mins
[24] = target: T2, 5-hydroxytryptamine receptor 4; assay: Partial agonist activity at human recombinant 5HT4 receptor at 1 x 10^-6M incubated for 60 mins relative to control; type: functional; conditions: filed as partial agonist, dose 1.0 10^-6M
[25] = target: T2, 5-hydroxytryptamine receptor 4; assay: Partial agonist activity at human recombinant 5HT4 receptor at 1 x 10^-8M incubated for 60 mins relative to control; type: functional; conditions: filed as partial agonist, dose 1.0 10^-8M
[26] = target: Cholinesterase (Equus caballus) (UniProt P81908); assay: Inhibition of equine serum BuChE using Acetyl and butyrylthiocholine iodide as substrate at 1 x 10^-5M preincubated for 5 mins followed by substrate addition and measured every min for 10 mins by Ellman's method relative to control; conditions: dose 1.0 10^-5M, time 15.0 min
Chain of Cholinesterase (Equus caballus) (P81908 whole entry): as the sequence (P81908 whole entry) above

[27] = target: Acetylcholinesterase (Electrophorus electricus) (UniProt O42275); assay: Displacement of propidium iodide from electric eel AChE 1 x 10^-5M relative to control; conditions: dose 1.0 10^-5M
Chain of Acetylcholinesterase (Electrophorus electricus) (O42275 24-633 limits assumed): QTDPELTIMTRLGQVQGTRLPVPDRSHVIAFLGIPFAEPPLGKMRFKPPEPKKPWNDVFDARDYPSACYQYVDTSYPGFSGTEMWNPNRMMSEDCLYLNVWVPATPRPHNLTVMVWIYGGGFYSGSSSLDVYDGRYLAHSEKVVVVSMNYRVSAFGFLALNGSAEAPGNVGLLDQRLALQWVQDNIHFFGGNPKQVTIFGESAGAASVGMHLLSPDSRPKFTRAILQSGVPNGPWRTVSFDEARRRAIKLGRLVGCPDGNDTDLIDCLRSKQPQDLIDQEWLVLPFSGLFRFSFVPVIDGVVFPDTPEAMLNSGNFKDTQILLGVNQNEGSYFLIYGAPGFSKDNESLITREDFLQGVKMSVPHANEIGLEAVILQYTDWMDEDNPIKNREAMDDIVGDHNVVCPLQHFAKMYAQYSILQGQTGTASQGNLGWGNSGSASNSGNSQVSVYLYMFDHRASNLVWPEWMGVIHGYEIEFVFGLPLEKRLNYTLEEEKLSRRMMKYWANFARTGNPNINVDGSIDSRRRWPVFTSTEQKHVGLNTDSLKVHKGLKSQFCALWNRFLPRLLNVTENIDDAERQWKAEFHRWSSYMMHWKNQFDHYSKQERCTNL

[28] = target: T2, 5-hydroxytryptamine receptor 4; assay: Partial agonist activity at human recombinant 5HT4 receptor expressed in […] cells assessed as cAMP accumulation by measuring maximum efficacy in presence of serotonin by HTRF analysis relative to control; type: functional, cell-based; conditions: filed as partial agonist; method in brief: as §3
[29] = target: T2, 5-hydroxytryptamine receptor 4; assay: (§10) Partial agonist activity at human recombinant 5HT4 receptor transiently transfected in […] cells using p-nitrophenyl phosphate disodium hexahydrate as substrate assessed as induction of sAPPalpha release incubated for 30 mins by microplate reader analysis; type: functional, cell-based; conditions: filed as partial agonist
Method in brief: (§11)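 COS-7 cells co-transfected with FLG-tagged h5-HT4 receptor and SEAP-tagged mouse APP695, seeded at 300,000 cells/well. At 24 h, cells were exposed to drug for 30 min. Supernatants were collected and secreted SEAP activity read colorimetrically with p-nitrophenyl phosphate as substrate.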

[30] = target: T2, 5-hydroxytryptamine receptor 4; assay: as §10, with “release by measuring maximum efficacy” for “release”, “analysis relative to control” for “analysis”; type: functional, cell-based; method in brief: as §11

T1 sequence (P22303 whole entry): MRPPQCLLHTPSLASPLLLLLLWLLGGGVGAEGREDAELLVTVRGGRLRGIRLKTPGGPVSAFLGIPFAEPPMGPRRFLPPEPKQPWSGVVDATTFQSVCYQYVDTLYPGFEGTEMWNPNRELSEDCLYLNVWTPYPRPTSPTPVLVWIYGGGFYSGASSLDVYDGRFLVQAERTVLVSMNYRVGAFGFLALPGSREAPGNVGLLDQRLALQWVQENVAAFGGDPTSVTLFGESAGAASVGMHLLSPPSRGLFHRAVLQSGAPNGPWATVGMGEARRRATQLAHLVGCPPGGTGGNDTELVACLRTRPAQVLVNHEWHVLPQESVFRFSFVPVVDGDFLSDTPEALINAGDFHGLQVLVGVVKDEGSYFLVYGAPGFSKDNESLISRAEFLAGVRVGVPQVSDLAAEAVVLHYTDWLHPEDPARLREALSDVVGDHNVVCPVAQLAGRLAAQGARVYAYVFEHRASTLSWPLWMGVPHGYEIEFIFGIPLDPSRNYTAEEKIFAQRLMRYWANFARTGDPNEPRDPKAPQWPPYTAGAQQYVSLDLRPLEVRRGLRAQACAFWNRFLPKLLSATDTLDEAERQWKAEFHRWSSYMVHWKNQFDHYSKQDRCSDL

| Structure (SMILES) | inhibition (Acetylcholinesterase [1]) [%] | inhibition [2] [%] | inhibition [3] [%] | IC50 (Acetylcholinesterase [4]) [nM] | other results |
| --- | --- | --- | --- | --- | --- |
| CCOc1cc(N)c(Cl)cc1C(=O)CCC1CCN(CC2CCCCC2)CC1 | 69 | 103 | 86 |  |  |
| CC(=O)Nc1cc(O)c(C(=O)CCC2CCN(CC3CCCCC3)CC2)cc1Cl | 94 | 47 | 8 | 57.3 |  |
| COc1c(C(=O)CCC2CCN(CC3CCCCC3)CC2)cc(F)c(N)c1Br | 85 | 80 | 8 | 309 |  |
| COc1cc(N)c(F)cc1C(=O)CCC1CCN(CC2CCCCC2)CC1 [listing 1 of 2 here] |  |  |  |  | Ki [5]: 9.6 nM; IC50 (Cholinesterase): 6200 nM; EC50 [6]: 1.3 nM; solubility thermodynamic [7]: 2 µM (≈ 0.753 µg/mL); solubility thermodynamic [8]: 104 µM (≈ 39.2 µg/mL); solubility thermodynamic [9]: 444 µM (≈ 167 µg/mL); inhibition at 24 h, 10 µM (P-glycoprotein (ABCB1) [10]): 111%; inhibition at 24 h, 1 µM (P-glycoprotein (ABCB1) [11]): 125%; inhibition at 72 h, 10 µM [12]: 0%; inhibition at 72 h, 1 µM [13]: 0%; Activity [14]: Non-toxic; Activity [15]: Non-toxic; Activity [16]: Non-toxic; Activity [17]: Non-toxic; bioavailability [18]: 3.6%; bioavailability [19]: 12.4%; AUC [20]: 9.26 ng·h/mL; AUC [21]: 7.66 ng·h/mL |
| COc1cc(O)c(Cl)cc1C(=O)CCC1CCN(CC2CCCCC2)CC1 | 78 | 76 | 2 |  |  |
| COc1cc(N)c(Br)cc1C(=O)CCC1CCN(CC2CCCCC2)CC1 |  | 105 | 61 |  | inhibition (Acetylcholinesterase [22]): 98% |
| COc1ccccc1C(=O)CCC1CCN(CC2CCCCC2)CC1 | 85 | 102 | 31 | 166 | Ki [23]: 121 nM |
| COc1cc(N)c(F)cc1C(=O)CCC1CCN(CC2CCCCC2)CC1 [listing 2 of 2 here] | 96 | 102 | 68 |  | Activity [24]: 100%; Activity [25]: 66%; inhibition [26]: 65%; inhibition [27]: 22%; Emax [28]: 67.3%; Activity [29]: Dose-dependent-effect; EC50 [29]: 23 nM; Emax [30]: 19.7% |
| Nc1ccc(C(=O)CCC2CCN(CC3CCCCC3)CC2)cc1Cl | 96 | 97 | 10 | 49.7 |  |
| Nc1ccc(C(=O)CCC2CCN(CC3CCCCC3)CC2)c(OCCF)c1 | 79 | 100 | 27 | 318 | Ki [23]: 39.9 nM |
| Nc1cc(O)c(C(=O)CCC2CCN(CC3CCCCC3)CC2)cc1Cl | 93 | 96 | 3 |  |  |
